Compounds with a hit are over-represented: about 3.9% of the library has one in this group of screens.
TAAR1 antagonist: human TAAR1 antagonism | Q96RJ0 | CHO RD-HGA16 TAAR1, Fluo-8 calcium fluorescence, antagonist | inhibition, % at 3 µM | hit rate 1.5% among 360,000 | AID 624466;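 active means inhibition above a per-plate cutoff, the mean inhibition of test compounds on that plate plus 3 SD, cut at about 49% in these data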
Target sequence (Q96RJ0 whole entry, looked up): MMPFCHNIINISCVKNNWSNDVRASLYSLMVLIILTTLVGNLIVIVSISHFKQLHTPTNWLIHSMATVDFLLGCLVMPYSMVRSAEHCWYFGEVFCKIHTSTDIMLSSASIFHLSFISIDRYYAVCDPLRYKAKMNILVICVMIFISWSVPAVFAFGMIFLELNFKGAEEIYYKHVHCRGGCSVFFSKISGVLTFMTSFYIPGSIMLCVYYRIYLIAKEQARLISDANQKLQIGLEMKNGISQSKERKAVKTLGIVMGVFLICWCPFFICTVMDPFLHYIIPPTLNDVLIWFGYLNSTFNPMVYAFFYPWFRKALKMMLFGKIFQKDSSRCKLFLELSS
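Material: CHO RD-HGA16 cells bearing hTAAR1; compound dosing: one-point dosing, 3 µM nominal final; schedule: dye loading 75 min at 37 °C, then 30 min room temperature; measured by: calcium fluorescence with Fluo-8; control set: vehicle and agonist controls; replication: n of 1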
CRFR2-BP ag: CRF-BP/CRF-R2 complex agonism. activation, % at 13.2 µM. HEK293 CRF-R2/CRF-BP, calcium dye fluorescence (FLIPR); percent of saturating CRF peptide response. hit rate 0.46% among 350,000;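 active means activation of at least 50%, plus an integration ratio under a set limit after plate pattern correction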
ANO1 block: inhibitors of mouse TMEM16A calcium-activated chloride channel; HEK293 TMEM16A/YFP iodide influx fluorescence, ionomycin; normalized B-score (activity score, 25-100; higher = stronger inhibition) at 10 µM; AID 588511; Q8BHY3; hit rate 1.2% among 310,000;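 active means ratio plate-corrected score three or more library SD toward inhibition, starting fluorescence score within five deviations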;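 further: score derived from kinetic fluorescence span divided by baseline fluorescence per well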
CRFBP-R2 block: blocks CRF-induced signaling of the CRF-BP/CRF-R2 complex; HEK293 CRF-R2/CRF-BP, CRF-induced calcium fluorescence; inhibition, % at 11.8 µM; hit rate 0.59% among 350,000; AID 588475;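 active means inhibition of the ligand-induced calcium signal above about 50% at the single tested concentration, limit read from the data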
TAAR1 ag: agonists of human TAAR1; CHO RD-HGA16 TAAR1, Fluo-8 calcium fluorescence; vehicle wells 0%, saturating PEA agonist 100%; activation, % at 3 µM; hit rate 0.99% among 360,000;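 active means activation above the mean activation of all test compounds in the run plus 3 SD, cut at about 38% in these data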
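Signal – calcium-sensitive Fluo-8 signal, excitation 470-495, emission 515-575 nm · System – RD-HGA16 (CHO) cells co-expressing Gα16 and hTAAR1 · Incubation – 17-24 h seeding, 75 min 37 °C dye, 30 min RT · Compound dosing – 3 µM single concentration · Repeats – no replicates (n 1)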
ANO1 activ: mouse TMEM16A channel activation, primary screen. hit rate 0.3% among 340,000. B-score at 10 µM. AID 623877. HEK293 TMEM16A/YFP-H148Q/I152L, iodide quench fluorescence; stronger effect = lower value;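 active means fluorescence-ratio B-score plate-corrected deviation score at least 3 library SD below zero, with starting fluorescence score within 5 deviations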;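 further: channel opened by trigger with iodide after compound preincubation; score built on the fluorescence ratio of max minus min over baseline; more negative score means more quench and so TMEM16A activation or potentiation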
TAAR1 ag confirm: confirmation of human TAAR1 agonists. AID 651783. CHO RD-HGA16 TAAR1, Fluo-8 calcium fluorescence; scaled: DMSO 0%, maximal phenethylamine 100%. activation, % at 3 µM. shares compounds with TAAR1 ag. hit rate 82% among 2,400;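 active means activation above a cutoff set at the run's mean compound activation plus 3 SD, cut at about 39% in these data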
Ga16 nonsel ag: counter-screen for TAAR1 agonists: nonselective agonists in parental cells. shares compounds with TAAR1 ag. CHO-Ga16 parental, Fluo-8 calcium fluorescence; normalized to maximal ATP response, DMSO zero. activation, % at 3 µM. hit rate 50% among 2,400;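 active means activation above the run cutoff, the mean activation over all tested wells plus 3 SD, cut at about 12% in these data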
TAAR1 desens: TAAR1 response desensitization, agonist counter-screen | shares compounds with TAAR1 ag | CHO RD-HGA16 hTAAR1, Fluo-8 calcium, beta-PEA response inhibition | inhibition, % at 3 µM | hit rate 46% among 2,400 | AID 651951;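 active means inhibition above the run cutoff, the mean inhibition of all test compounds plus 3 SD, cut at about 49% in these data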;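 further: beta-PEA stimulus applied at its EC80; loss of beta-PEA calcium signal after compound pretreatment read as receptor desensitization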
Ga16 nonsel ant: nonselective Ga16 antagonism, counter-screen; inhibition, % at 3 µM; shares compounds with TAAR1 ag; AID 651952; hit rate 39% among 2,400; CHO-Ga16 ATP-induced calcium, Fluo-8 fluorescence;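 active means inhibition above the plate's mean compound inhibition plus 3 SD, computed per plate, cut at about 22% in these data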
Of the large screens only hits and unclear results are named; the others gave an inactive call (follow-up assays come after a bar, where shown).

O=C(O)C1C2C=CC(C2)C1C(=O)NCCc1ccncc1 (stereo unspecified)	none
COCCCNC(=O)/C(C#N)=C/c1c(N2CCN(c3cccc(Cl)c3)CC2)nc2c(C)cccn2c1=O	none
COc1cccc(CNC(=O)[C@@H]2CCCN2C(=O)[C@H]2CCCCN2)c1	none (no result: CRFR2-BP ag, ANO1 block, CRFBP-R2 block, ANO1 activ)
C=CCn1c(SCc2ccc(C#N)cc2)nnc1-c1cccc(Cl)c1	none
O=C(CN1C(=O)C2CCCCC2C1=O)OCC(=O)c1ccc(Cl)s1 (stereo unspecified)	none
CC1(c2ccc(Cl)cc2Cl)NC(=O)N(CC(=O)NCCC2=CCCCC2)C1=O (stereo unspecified)	none (no result: ANO1 block, ANO1 activ)
O=C(O)C1CCCCC1C(=O)NCCCCc1ccccc1 (stereo unspecified)	TAAR1 ag 45 | TAAR1 ag confirm 56 | Ga16 nonsel ag inactive | TAAR1 desens inactive | Ga16 nonsel ant inactive
CCCc1nnc(NC(=O)Cn2c(=O)oc3cc(Br)ccc32)s1	TAAR1 antagonist 63.2, CRFR2-BP ag 79.3, TAAR1 ag 121.0 | TAAR1 ag confirm 105.6 | Ga16 nonsel ag 72.7 | TAAR1 desens 74.9 | Ga16 nonsel ant 44.7
CCc1cc2c(NCCC(=O)O)nc(C)nc2s1	TAAR1 ag 49 | TAAR1 ag confirm 104 | Ga16 nonsel ag 47 | TAAR1 desens inactive | Ga16 nonsel ant inactive
COc1ccc(CC(N)c2csc(NC(=O)CCc3ccccc3)n2)cc1 (stereo unspecified)	TAAR1 antagonist 59, TAAR1 ag 62 (no result: CRFR2-BP ag, ANO1 block, CRFBP-R2 block, ANO1 activ) | TAAR1 ag confirm inactive | Ga16 nonsel ag 28 | TAAR1 desens inactive | Ga16 nonsel ant 37
CN(C)S(=O)(=O)c1cccc(CNCC2COc3ccccc3O2)c1 (stereo unspecified)	TAAR1 ag 58.8 | TAAR1 ag confirm 88.4 | Ga16 nonsel ag 21.1 | TAAR1 desens inactive | Ga16 nonsel ant inactive
Cc1cccc(N2CCN(C(=O)c3ccc(S(=O)(=O)N(C)c4ccccc4)cc3)CC2)c1C	none (no result: ANO1 block)
CC(C)c1ccc(CC(=O)N2CCC2(C)C(=O)Nc2cnc3ccccc3c2)cc1 (stereo unspecified)	none (no result: CRFR2-BP ag, ANO1 block, CRFBP-R2 block, ANO1 activ)
COc1ccc(NC(=O)CCCOc2ccc(Cl)c(C)c2)cc1S(=O)(=O)N1CCOCC1	none (no result: ANO1 block)
CN(C)CCNc1ncnc2c1ncn2[C@H]1CN(CCc2ccccc2)C[C@@H](CO)O1	TAAR1 ag 57.6 (no result: CRFR2-BP ag, ANO1 block, CRFBP-R2 block, ANO1 activ) | TAAR1 ag confirm 47.9 | Ga16 nonsel ag inactive | TAAR1 desens inactive | Ga16 nonsel ant inactive
COc1ccc(NC(=O)CCNS(=O)(=O)c2ccc3[nH]c(=O)oc3c2)cc1Cl	none
Cn1c2c(c(=O)n(C)c1=O)CN(CCc1ccccc1)CN2	TAAR1 antagonist 60.5, TAAR1 ag 91.3 | TAAR1 ag confirm 73.7 | Ga16 nonsel ag inactive | TAAR1 desens inactive | Ga16 nonsel ant inactive
O=[N+]([O-])c1cccc(NC(=S)N2CCc3ccccc3C2)c1	TAAR1 ag 55.1 | TAAR1 ag confirm 49.8 | Ga16 nonsel ag inactive | TAAR1 desens inactive | Ga16 nonsel ant inactive
CCCCCOc1ccc(CSC(=N)N)cc1[N+](=O)[O-]	TAAR1 ag 59 | TAAR1 ag confirm 104 | Ga16 nonsel ag 59 | TAAR1 desens 69 | Ga16 nonsel ant 29
COc1ccc(C(=O)N/C(=C\c2ccccc2)C(=O)Nc2ccccc2C(=O)O)cc1	none

High-throughput results deposited in PubChem BioAssay by several laboratories.
